Experimental data: ChEMBL document CHEMBL5376013, “Design, synthesis and biological evaluation of novel morpholinopyrimidine-5-carbonitrile derivatives as dual PI3K/mTOR inhibitors” (RSC Med Chem, 2024)

Tests used:
A549 = test: Antitumor activity against human A549 cells assessed as growth inhibition at 10 uM relative to control; assay type: functional; conditions: read-out: GI
In short: (§1)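 After drug addition, plates were incubated 48 h at 37 °C under 5% CO2. Adherent cells were fixed with cold TCA (10% final, 60 min, 4 °C) and suspension cells with 16% final TCA. Staining used 0.4% SRB in 1% acetic acid, solubilized in 10 mM trizma, read at A515. Percent growth was calculated from time-zero, control and treated absorbances.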

NCI-H460 = test: Antitumor activity against human NCI-H460 cells assessed as growth inhibition at 10 uM relative to control; assay type: functional; conditions: read-out: GI; in short: as §1
HCT-15 = test: Antitumor activity against human HCT-15 cells assessed as growth inhibition at 10 uM relative to control; assay type: functional; conditions: read-out: GI; in short: as §1
HT-29 = test: Antitumor activity against human HT-29 cells assessed as growth inhibition at 10 uM relative to control; assay type: functional; conditions: read-out: GI; in short: as §1
SK-MEL-2 = test: Antitumor activity against human SK-MEL-2 cells assessed as growth inhibition at 10 uM relative to control; assay type: functional; conditions: read-out: GI; in short: as §1
UACC-257 = test: Antitumor activity against human UACC-257 cells assessed as growth inhibition at 10 uM relative to control; assay type: functional; conditions: read-out: GI
In short: (§2)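 Drug exposure 48 h at 37 °C, 5% CO2. Adherent cells fixed with cold TCA (10% final), suspension cells with TCA (16% final). Stained with 0.4% SRB in 1% acetic acid, dissolved in 10 mM Tris, A515. Growth relative to time-zero and untreated control.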

UACC-62 = test: Antitumor activity against human UACC-62 cells assessed as growth inhibition at 10 uM relative to control; assay type: functional; conditions: read-out: GI; in short: as §2
OVCAR-4 = test: Antitumor activity against human OVCAR-4 cells assessed as growth inhibition at 10 uM relative to control; assay type: functional; conditions: read-out: GI; in short: as §1
OVCAR-5 = test: Antitumor activity against human OVCAR-5 cells assessed as growth inhibition at 10 uM relative to control; assay type: functional; conditions: read-out: GI; in short: as §1
SK-OV-3 = test: Antitumor activity against human SK-OV-3 cells assessed as growth inhibition at 10 uM relative to control; assay type: functional; conditions: read-out: GI; in short: as §2
CAKI-1 = test: Antitumor activity against human CAKI-1 cells assessed as growth inhibition at 10 uM relative to control; assay type: functional; conditions: read-out: GI; in short: as §1
SN12C = test: Antitumor activity against human SN12C cells assessed as growth inhibition at 10 uM relative to control; assay type: functional; conditions: read-out: GI; in short: as §2
TK-10 = test: Antitumor activity against human TK-10 cells assessed as growth inhibition at 10 uM relative to control; assay type: functional; conditions: read-out: GI; in short: as §2
MCF7 = test: Antitumor activity against human MCF7 cells assessed as growth inhibition at 10 uM relative to control; assay type: functional; conditions: read-out: GI; in short: as §1
[1] = Cytotoxicity against human PCS-800-011 cells assessed as inhibition of cell growth by MTT assay; assay type: toxicity, cell-based
[2] = target: Phosphatidylinositol 4,5-bisphosphate 3-kinase catalytic subunit alpha isoform (Homo sapiens, UniProt P42336); test: Inhibition of PI3Kalpha (unknown origin)
Sequence of Phosphatidylinositol 4,5-bisphosphate 3-kinase catalytic subunit alpha isoform (P42336 whole entry, canonical isoform): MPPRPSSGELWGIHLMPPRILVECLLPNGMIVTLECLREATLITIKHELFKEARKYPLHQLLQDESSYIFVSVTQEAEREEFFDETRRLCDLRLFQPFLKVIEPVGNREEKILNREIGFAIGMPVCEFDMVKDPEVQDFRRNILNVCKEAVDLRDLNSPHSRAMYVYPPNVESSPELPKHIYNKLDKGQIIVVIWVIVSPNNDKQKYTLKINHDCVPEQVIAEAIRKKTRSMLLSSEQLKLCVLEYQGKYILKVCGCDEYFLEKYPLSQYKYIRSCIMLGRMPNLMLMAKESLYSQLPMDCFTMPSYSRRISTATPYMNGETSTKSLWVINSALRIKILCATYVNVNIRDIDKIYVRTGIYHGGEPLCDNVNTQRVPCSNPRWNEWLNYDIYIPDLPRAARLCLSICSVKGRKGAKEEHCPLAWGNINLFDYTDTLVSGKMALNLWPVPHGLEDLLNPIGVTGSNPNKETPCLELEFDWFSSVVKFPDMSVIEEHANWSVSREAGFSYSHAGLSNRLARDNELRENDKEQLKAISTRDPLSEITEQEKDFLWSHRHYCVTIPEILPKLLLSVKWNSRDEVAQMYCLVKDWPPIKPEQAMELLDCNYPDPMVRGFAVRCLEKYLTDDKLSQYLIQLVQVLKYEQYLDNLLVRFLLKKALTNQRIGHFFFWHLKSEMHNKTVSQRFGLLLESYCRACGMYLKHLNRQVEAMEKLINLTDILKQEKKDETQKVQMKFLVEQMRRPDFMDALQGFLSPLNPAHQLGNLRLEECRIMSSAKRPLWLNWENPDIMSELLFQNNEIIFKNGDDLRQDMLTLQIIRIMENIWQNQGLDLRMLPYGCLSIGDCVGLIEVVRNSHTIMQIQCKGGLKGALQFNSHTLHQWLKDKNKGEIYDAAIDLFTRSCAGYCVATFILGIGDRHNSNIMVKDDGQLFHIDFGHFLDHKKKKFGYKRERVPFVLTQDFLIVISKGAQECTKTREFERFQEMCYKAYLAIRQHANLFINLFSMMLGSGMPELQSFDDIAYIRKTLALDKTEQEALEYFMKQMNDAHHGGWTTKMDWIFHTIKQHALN
In short: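 Inhibitor preincubated 10 min before PIP2 substrate in kinase reaction buffer (25 µl final), 1 h reaction. Product detected by competition with biotinylated PIP3 for GRP1, with SA-HRP and TMB colour.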

[3] = target: T1, Serine/threonine-protein kinase mTOR (Homo sapiens, UniProt P42345); test: Inhibition of mTOR (unknown origin) incubated for 1 hr by ELISA analysis
In short: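 Glutathione-coated plate loaded with mTOR substrate (1 h, room temperature). mTOR with compound in 2X kinase assay buffer, 30 min at 30 °C, then stop solution. Phospho-p70S6K-T389 detected by primary antibody, then HRP conjugate (1 h each), TMB, A450 with 540 or 595 nm reference.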

SR [4] = test: Induction of cell cycle arrest in human SR cells assessed as accumulation of cells at pre-G phase incubated for 24 hrs by PI staining based flow cytometry analysis (reference value: 1.39%); assay type: functional
SR [5] = test: Induction of cell cycle arrest in human SR cells assessed as accumulation of cells at G1 phase incubated for 24 hrs by PI staining based flow cytometry analysis (reference value: 53.01%); assay type: functional
SR [6] = test: Induction of cell cycle arrest in human SR cells assessed as accumulation of cells at G2/M phase incubated for 24 hrs by PI staining based flow cytometry analysis (reference value: 8.57%); assay type: functional
SR [7] = test: Induction of cell cycle arrest in human SR cells assessed as accumulation of cells at S phase incubated for 24 hrs by PI staining based flow cytometry analysis (reference value: 38.42%); assay type: functional
SR [8] = test: Induction of cell cycle arrest in human SR cells assessed as cell aggregates incubated for 24 hrs by PI staining based flow cytometry analysis (reference value: 1.47%); assay type: functional
SR [9] = test: Induction of cell cycle arrest in human SR cells assessed as cell debris incubated for 24 hrs by PI staining based flow cytometry analysis (reference value: 1.93%); assay type: functional
SR [10] = test: Induction of apoptosis in human SR cells assessed as early apoptotic cells incubated for 24 hrs by AnnexinV-FITC/propidium iodide staining based flow cytometry (Rvb =0.29%); assay type: functional
SR [11] = test: Induction of apoptosis in human SR cells assessed as late apoptotic cells incubated for 24 hrs by AnnexinV-FITC/propidium iodide staining based flow cytometry (Rvb =0.18%); assay type: functional
SR [12] = test: Induction of apoptosis in human SR cells assessed as necrotic cells incubated for 24 hrs by AnnexinV-FITC/propidium iodide staining based flow cytometry (Rvb =0.92%); assay type: functional
SR [13] = test: cells; conditions: Homo sapiens
[14] = target: T1, Serine/threonine-protein kinase mTOR; test: Inhibition of mTOR in human SR cells by Western blot analysis; assay type: cell-based

| SMILES | inhibition of growth at 10 µM (A549) | inhibition of growth at 10 µM (NCI-H460) | inhibition of growth at 10 µM (HCT-15) | inhibition of growth at 10 µM (HT-29) | inhibition of growth at 10 µM (SK-MEL-2) | inhibition of growth at 10 µM (UACC-257) | inhibition of growth at 10 µM (UACC-62) | inhibition of growth at 10 µM (OVCAR-4) | inhibition of growth at 10 µM (OVCAR-5) | inhibition of growth at 10 µM (SK-OV-3) | inhibition of growth at 10 µM (CAKI-1) | inhibition of growth at 10 µM (SN12C) | inhibition of growth at 10 µM (TK-10) | inhibition of growth at 10 µM (MCF7) | IC50 [1] | IC50 [2] | IC50 [3] | Activity (SR [4]) | Activity (SR [5]) | Activity (SR [6]) | other results |
| --- | --- | --- | --- | --- | --- | --- | --- | --- | --- | --- | --- | --- | --- | --- | --- | --- | --- | --- | --- | --- | --- |
| N#Cc1c(-c2ccc(Cl)cc2)nc(N/N=C/c2cccc(O)c2)nc1N1CCOCC1 | 27.3% | 22.1% | 55.3% | 30.2% | < 1% | < 1% | < 1% | < 1% | < 1% | < 1% | 29.9% | 21.7% | 21% | < 39.9% | 44500 nM | 1270 nM | 2850 nM | 31.4% | 39.28% | 33.77% | Activity (SR [7]): 26.95%; Activity (SR [8]): 1.61%; Activity (SR [9]): 2.24%; Activity (SR [10]): 2.61%; Activity (SR [11]): 19.19%; Activity (SR [12]): 9.61%; IC50 (SR [13]): 90 nM |
| N#Cc1c(-c2ccc(Cl)cc2)nc(N/N=C/c2cccc(Cl)c2)nc1N1CCOCC1 | 18.1% | < 1% | 64.6% | 59.6% | < 1% | 28.4% | < 1% | < 1% | < 1% | < 1% | 20.8% | < 1% | < 1% | < 14.1% | 17500 nM | 170 nM | 830 nM | 44.26% | 32.95% | 37.64% | Activity (SR [7]): 29.41%; Activity (SR [8]): 1.51%; Activity (SR [9]): 1.96%; Activity (SR [10]): 3.54%; Activity (SR [11]): 27.96%; Activity (SR [12]): 12.76%; IC50 [14]: 103 nM; IC50 (SR [13]): 100 nM |
